For assay [1], the target named is T1, Tyrosyl-DNA phosphodiesterase 1 (Homo sapiens, UniProt Q9NUW8). The experiment in a line: Inhibition of human recombinant Tdp1 assessed as conversion of 14-mer 5'-32P-labeled 3'-phosphotyrosyl DNA substrate N14Y to 14-mer 5'-32P-labeled 3'-phosphate DNA product N14P after 15 mins by PAGE analysis.
Assay [2] addresses T1, Tyrosyl-DNA phosphodiesterase 1. The experiment in a line: Inhibition of human recombinant Tdp1 expressed in Tdp1 knockout chicken DT40 cells using 5'-32P-labeled 5'-GATCTAAAAGACTT-pY-3' as substrate after 15 mins by PAGE analysis.
For assay [3] the target is unchanged. The experiment in a line: Ratio of IC50 for human recombinant Tdp1 in presence of bovine serum albumin to IC50 for human recombinant Tdp1 in absence of bovine serum albumin.
The target is the same in assay [4]. Kind of assay: Inhibition of human recombinant Tdp1 assessed as conversion of 14-mer 5'-32P-labeled 3'-phosphotyrosyl DNA substrate N14Y to 14-mer 5'-32P-labeled 3'-phosphate DNA product N14P after 15 mins by PAGE analysis in presence of bovine serum albumin.
The target is the same in assay [5]. The experiment in a line: Binding affinity to human recombinant Tdp1 in amine coupled to CM5 sensor chip by surface plasmon resonance analysis. In short, it runs like this:
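SPR: Tdp1 amine-coupled to CM5 chip (~6000 RU), active site protected during coupling by prebinding 2 μM 3′-phosphate 14-mer oligo to 1 μM Tdp1 in 10 mM sodium acetate pH 4.5, 20 min. Compound series 0.39–50 μM in Tris/KCl/EDTA/DTT/BSA running buffer with 5% DMSO, pH 7.5, injected at 30 μL/min, 25 °C. Buffer-cycle referencing; DMSO calibration.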
For orientation: Surface plasmon resonance follows binding to a sensor surface in real time, without labels.

Assay [6] relates to N14Y tyrosyl-oligonucleotide (DNA, no organism). The experiment in a line: Binding affinity to biotin- GATCTAAAAGACTT-Tyr immobilized CM5 sensor chip by surface plasmon resonance analysis.
Assay [7] is filed under the species Homo sapiens. The experiment in a line: Selectivity ratio of IC50 for recombinant Tdp2 to IC50 for human recombinant Tdp1.
For assay [8], the target named is T2, Tyrosyl-DNA phosphodiesterase 2 (Homo sapiens, UniProt O95551).
T2 sequence (O95551 whole entry): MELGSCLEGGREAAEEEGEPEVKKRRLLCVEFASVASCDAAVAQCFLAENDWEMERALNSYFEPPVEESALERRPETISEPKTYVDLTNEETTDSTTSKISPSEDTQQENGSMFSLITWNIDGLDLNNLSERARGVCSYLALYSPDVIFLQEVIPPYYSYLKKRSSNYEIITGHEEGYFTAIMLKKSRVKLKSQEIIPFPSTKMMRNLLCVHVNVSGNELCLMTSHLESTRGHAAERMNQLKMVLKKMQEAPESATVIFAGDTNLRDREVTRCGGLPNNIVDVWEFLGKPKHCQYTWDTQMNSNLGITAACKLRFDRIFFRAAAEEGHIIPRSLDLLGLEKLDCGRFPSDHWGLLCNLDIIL
The experiment in a line: Inhibition of recombinant Tdp2.

Calls of active or inactive are those of the source. The calls are words filed in the database; no cut-off is given here.

As a reminder, the IC50 is the midpoint of a concentration-inhibition curve.

T1 sequence (Q9NUW8 whole entry): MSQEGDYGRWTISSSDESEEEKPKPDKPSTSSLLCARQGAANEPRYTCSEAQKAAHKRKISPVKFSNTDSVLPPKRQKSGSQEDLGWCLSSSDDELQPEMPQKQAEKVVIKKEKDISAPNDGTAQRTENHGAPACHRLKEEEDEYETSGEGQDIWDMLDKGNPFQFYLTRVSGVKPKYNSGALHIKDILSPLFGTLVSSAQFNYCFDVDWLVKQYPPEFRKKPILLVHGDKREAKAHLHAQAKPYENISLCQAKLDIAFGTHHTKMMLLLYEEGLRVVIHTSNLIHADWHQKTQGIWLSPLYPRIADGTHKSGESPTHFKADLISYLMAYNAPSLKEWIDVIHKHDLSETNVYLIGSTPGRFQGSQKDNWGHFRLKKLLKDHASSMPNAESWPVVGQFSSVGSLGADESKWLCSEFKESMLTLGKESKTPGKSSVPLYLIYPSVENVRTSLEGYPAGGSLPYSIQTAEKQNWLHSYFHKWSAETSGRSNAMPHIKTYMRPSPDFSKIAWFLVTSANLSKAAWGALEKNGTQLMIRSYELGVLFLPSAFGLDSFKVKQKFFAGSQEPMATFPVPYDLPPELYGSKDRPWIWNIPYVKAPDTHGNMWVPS

With `O=C1NC(=O)/C(=C/c2ccc(C(=O)O)cc2)S1`, in assay [1], the half-maximal inhibitory concentration (IC50) was above 111 µM.
Regarding `O=C1NC(=S)/C(=C/c2ccncc2)S1`, the half-maximal inhibitory concentration (IC50) in assay [1] amounted to 75 µM.
Same read-out and setting: for `CCOP(=O)(OCC)c1ccc(/C=C2\SC(=O)NC2=S)cc1` the value was 29 µM; for `O=C1NC(=S)/C(=C/c2ccc([N+](=O)[O-])cc2)S1`, 19 µM.
For `O=C1NC(=S)/C(=C/c2ccc(O)c(O)c2)S1`, the half-maximal inhibitory concentration (IC50) in assay [2] is 41 µM; in assay [1], 2.6 µM.
On to `O=C1NC(=O)/C(=C/c2ccc3[nH]ccc3c2)S1`, for which the half-maximal inhibitory concentration (IC50) in assay [1] was above 111 µM.
Same read-out and setting: as for `O=C1NC(=S)/C(=C/c2ccccc2O)S1`, the figure is 34 µM.
Turning to `O=C1NC(=S)/C(=C/c2ccccc2C(=O)O)S1` [listing 1 of 2 here], the IC50 in assay [2] was found to be 280 µM; in assay [1], 8.5 µM.
Turning to `COC(=O)c1cccc(/C=C2\SC(=O)NC2=S)c1`, in assay [1], the IC50 is 51 µM.
On the same count and under the same terms, as for `O=C1NC(=S)/C(=C/c2cccc(C(=O)O)c2)S1`, the figure is 15 µM; as for `O=C1/C(=C/c2ccc(F)cc2)NC(=S)N1c1ccccc1`, above 333 µM; as for `Cn1cc(/C=C2\SC(=O)NC2=S)c2ccccc21`, 40 µM.
As to `O=C1NC(=S)/C(=C/c2ccc(P(=O)(O)O)cc2)S1`, the results for the half-maximal inhibitory concentration (IC50) in assay [2] and in assay [1] were 69 µM and 2.2 µM, respectively.
`O=C1NC(=S)/C(=C/c2ccc(O)cc2)S1`: in assay [1], the 50% inhibitory concentration (IC50) was found to be 39 µM.
As for `O=C1NC(=S)/C(=C/c2ccc(-c3ccccc3)s2)S1`, the half-maximal inhibitory concentration (IC50) in assay [1] was found to be 46 µM.
On to `O=C1NC(=S)/C(=C/c2ccc(-c3nnn[nH]3)cc2)S1`, for which, in assay [1], the IC50 came out at 32 µM.
Same read-out and setting: as for `O=C1NC(=S)/C(=C/c2ccccc2S(=O)(=O)O)S1`, the figure is 20 µM; as for `O=C1NC(=S)/C(=C/c2ccc(Br)cc2)S1`, 30 µM; as for `O=C1NC(=S)/C(=C/c2cccc(O)c2)S1`, 26 µM.
On to `O=C1NC(=S)/C(=C/c2ccccc2C(=O)O)S1` [listing 2 of 2 here], for which the values for the IC50 in assay [2] and in assay [1] were 138 µM and 15 µM, respectively.
As for `N#C/C(=C\c1ccc(Br)cc1)C(N)=S`, the 50% inhibitory concentration (IC50) in assay [1] is above 333 µM.
With `O=C1/C(=C/c2ccc(O)c(O)c2)NC(=S)N1c1ccccc1`, in assay [1], the IC50 was determined as 74 µM.
On to `O=C1NC(=S)N(Cc2ccccc2)/C1=C\c1ccc(O)c(O)c1`, for which, in assay [1], the IC50 was 13 µM.
The same measure, in the same setting: as for `N#C/C(=C\c1ccc(F)cc1)C(N)=S`, the figure is above 333 µM; as for `N#Cc1ccc(/C=C2\SC(=O)NC2=S)cc1`, 28 µM; as for `O=C1NC(=O)/C(=C/c2ccc(F)cc2)S1`, above 333 µM.
Same read-out and setting: as for `COc1cc(/C=C2\SC(=O)NC2=S)ccc1O`, the figure is 11 µM; as for `N#C/C(=C\c1ccc(O)c(O)c1)C(=S)NCc1ccccc1`, 18 µM.
For the compound `O=C1NC(=S)/C(=C/c2cccc(O)c2O)S1`, the IC50 in assay [2] worked out at 220 µM; in assay [1], 5.8 µM.
On to `O=C1NC(=S)/C(=C/c2ccccc2-c2nnn[nH]2)S1`, for which the IC50 in assay [1] came to 111 µM.
As for `O=C1NC(=S)/C(=C/c2ccc(O)cc2O)S1`, the IC50 in assay [2] turned out to be 76 µM; in assay [1] it was 4.1 µM.
The like results for `O=C1NC(=S)/C(=C/c2ccc(C(=O)O)cc2)S1` [listing 1 of 2 here] were, in that order, 11 µM and 16 µM.
On to `O=C1NC(=S)/C(=C/c2ccc(F)cc2)S1`, for which, in assay [1], the IC50 came out at 27 µM.
Same read-out and setting: as for `CC(=O)Nc1ccc(/C=C(\C#N)C(N)=S)cc1`, the figure is above 333 µM; as for `N#C/C(=C\c1ccc(C(=O)O)cc1)C(N)=S`, 12 µM.
For `O=C1NC(=S)N(Cc2ccccc2)/C1=C\c1ccc(C(=O)O)cc1`, the 50% inhibitory concentration (IC50) in assay [1] was above 333 µM.
The same measure, in the same setting: as for `N#C/C(=C\c1ccc(O)c(O)c1)C(=O)NCc1ccccc1`, the figure is above 333 µM.
Turning to `O=C1NC(=S)/C(=C/c2ccc(C(=O)O)cc2)S1` [listing 2 of 2 here], the results for the half-inhibitory concentration (IC50) in assay [2] and in assay [1] were 6.9 µM and 7.8 µM, respectively.
Regarding `O=C1NC(=S)/C(=C/c2ccc3[nH]ccc3c2)S1`, the IC50 in assay [1] is 12 µM.
Still for that read-out and setting: for `N#C/C(=C\c1ccc(O)c(O)c1)C(N)=O` the value was above 333 µM; for `N#C/C(=C\c1ccc(O)c(O)c1)C(=O)O`, above 333 µM.
`O=C1NC(=S)/C(=C/c2cccnc2)S1`: in assay [1], the IC50 was determined as 44 µM.
For `O=C1NC(=S)/C(=C/c2ccc(O)c(O)c2O)S1`, the Ratio IC50 in assay [3] was found to be 3; in assay [7], 20. In addition, the IC50 in assay [4] was 2.8 µM; in assay [2], 35 µM; in assay [8] it was 17 µM; in assay [1], 0.87 µM. Moreover, in assay [5], the Activity entry is “Dose-dependent effect”. Moreover, the result in assay [6] was inactive.
In the case of `COc1cc(/C=C2\SC(=O)NC2=S)cc(OC)c1O`, the 50% inhibitory concentration (IC50) in assay [1] amounted to 48 µM.
As for `O=C(O)c1ccc(/C=C2\NC(=S)N(c3ccccc3)C2=O)cc1`, the IC50 in assay [1] is above 333 µM.
The same measure, in the same setting: for `N#C/C(=C\c1ccc2[nH]ccc2c1)C(N)=S` the value was above 333 µM.
Same read-out and setting: for `N#C/C(=C\c1ccc([N+](=O)[O-])cc1)C(N)=S` the value was above 333 µM.
With `O=C1NC(=S)/C(=C/c2cc(O)ccc2O)S1`, the half-maximal inhibitory concentration (IC50) in assay [2] came out at 76 µM; in assay [1] it was 7.1 µM.
The like results for `COC(=O)c1ccc(/C=C2\SC(=O)NC2=S)cc1` were, in that order, 38 µM and 6.7 µM.
`N#C/C(=C\c1ccc2ccccc2c1)C(N)=S`: the IC50 in assay [1] was above 333 µM.
Same read-out and setting: for `O=C1NC(=S)/C(=C/c2csc3ccccc23)S1` the value was 34 µM; for `N#CC(C#N)=Cc1cc(O)c(O)c(O)c1` [TYRPHOSTIN 25], above 333 µM.

(Values after ChEMBL document CHEMBL2169786, “5-Arylidenethioxothiazolidinones as inhibitors of tyrosyl-DNA phosphodiesterase I” (J Med Chem, 2012).)
